Assay results from ChEMBL document CHEMBL1687930 (J Med Chem, 2011).

Columns and labels:
[1] = Ratio of inhibition of growth in P-glycoprotein overexpressing human A2780-AD10 cells to inhibition of growth in human A2780; assay type: functional, A2780 ADR
MDCK-II = assay: Ratio of GI50 for dog MDCK2-MDR1 cells overexpressing human P-glycoprotein to GI50 for dog MDCK2 cells; assay type: functional, Canis lupus familiaris
LLC-PK1 [2] = assay: Ratio of GI50 for pig L-MDR1 cells overexpressing human P-glycoprotein to GI50 for pig LLC-PK1 cells; assay type: functional, Sus scrofa
Summary of the method: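 MDR ratio is the GI50 in L-MDR1 cells (Pgp-overexpressing) divided by the GI50 in parental LLC-PK1 cells. Each GI50 came from growth inhibition run at least in triplicate, with 8 wells per concentration, fitted by a four-parameter sigmoidal model.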

[3] = Upregulation of P-glycoprotein mRNA expression in dog MDCK2 cells; assay type: functional, cell-based; conditions: Canis lupus familiaris; MDCK-II
[4] = Growth inhibition of dog MDCK2-MDR1 cells overexpressing human P-glycoprotein; assay type: functional; conditions: Canis lupus familiaris, MDCK-II
Summary of the method: (§1)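 Parental lines (MDCKII, LLC-PK1) and matched Pgp-overexpressing lines (MDCKII-MDR1, about 500-fold Pgp; L-MDR1, about 25000-fold Pgp) were tested with and without the Pgp inhibitor LY335979. Each experiment was run at least in triplicate, with 8 wells per concentration. GI50 came from a nonlinear four-parameter sigmoidal concentration-response fit.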

[5] = target: T1, Kinesin-like protein KIF11 (Homo sapiens, UniProt P52732); assay: Inhibition of untagged human Eg5 basal ATPase activity; conditions: read-out: Ki(app)
T1 sequence (P52732 whole entry): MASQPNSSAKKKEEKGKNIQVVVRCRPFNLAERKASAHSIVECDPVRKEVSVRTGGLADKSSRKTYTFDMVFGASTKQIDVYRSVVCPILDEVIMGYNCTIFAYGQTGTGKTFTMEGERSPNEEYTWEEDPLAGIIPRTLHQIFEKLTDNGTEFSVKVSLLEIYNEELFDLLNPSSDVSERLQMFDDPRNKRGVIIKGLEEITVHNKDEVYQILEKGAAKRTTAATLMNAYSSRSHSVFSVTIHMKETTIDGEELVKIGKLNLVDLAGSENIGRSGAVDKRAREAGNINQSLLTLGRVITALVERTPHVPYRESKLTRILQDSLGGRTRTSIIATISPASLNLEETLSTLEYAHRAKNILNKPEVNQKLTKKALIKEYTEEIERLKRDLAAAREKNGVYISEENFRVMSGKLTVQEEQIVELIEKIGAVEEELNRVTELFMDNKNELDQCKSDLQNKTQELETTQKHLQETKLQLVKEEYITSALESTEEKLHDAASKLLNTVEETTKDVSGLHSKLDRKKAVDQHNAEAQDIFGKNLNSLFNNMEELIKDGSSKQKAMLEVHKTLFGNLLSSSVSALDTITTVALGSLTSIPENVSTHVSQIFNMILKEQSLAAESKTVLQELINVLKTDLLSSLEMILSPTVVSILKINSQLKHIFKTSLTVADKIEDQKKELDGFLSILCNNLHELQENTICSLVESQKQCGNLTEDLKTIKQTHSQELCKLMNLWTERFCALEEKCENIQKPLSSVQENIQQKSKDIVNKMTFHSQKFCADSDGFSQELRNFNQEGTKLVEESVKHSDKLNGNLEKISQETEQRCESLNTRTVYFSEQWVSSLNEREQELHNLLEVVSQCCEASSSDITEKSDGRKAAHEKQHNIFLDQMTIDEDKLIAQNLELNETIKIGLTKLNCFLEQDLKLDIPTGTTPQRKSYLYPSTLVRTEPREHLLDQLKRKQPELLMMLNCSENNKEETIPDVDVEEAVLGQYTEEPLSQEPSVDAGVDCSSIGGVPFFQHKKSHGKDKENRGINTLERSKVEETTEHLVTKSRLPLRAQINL

LLC-PK1 [6] = assay: Growth inhibition of pig LLC-PK1 cells; assay type: functional; conditions: Sus scrofa; summary of the method: as §1
[7] = Growth inhibition of pig L-MDR1 cells overexpressing human P-glycoprotein; assay type: functional; conditions: Sus scrofa; summary of the method: as §1
[8] = Growth inhibition of dog MDCK2 cells in presence of P-glycoprotein inhibitor LY335979; assay type: functional; conditions: Canis lupus familiaris, MDCK-II; summary of the method: as §1
[9] = Growth inhibition of pig L-MDR1 cells overexpressing human P-glycoprotein in presence of P-glycoprotein inhibitor LY335979; assay type: functional; conditions: Sus scrofa; summary of the method: as §1
LLC-PK1 [10] = assay: Upregulation of P-glycoprotein mRNA expression in pig LLC-PK1 cells; assay type: functional, Sus scrofa
LLC-PK1 [11] = assay: Growth inhibition of pig LLC-PK1 cells in presence of P-glycoprotein inhibitor LY335979; assay type: functional; conditions: Sus scrofa; summary of the method: as §1
[12] = target: T1, Kinesin-like protein KIF11; assay: Inhibition of untagged human Eg5 microtubule-stimulated ATPase activity
[13] = Growth inhibition of dog MDCK2 cells; assay type: functional; conditions: Canis lupus familiaris, MDCK-II; summary of the method: as §1
[14] = Growth inhibition of dog MDCK2-MDR1 cells overexpressing human P-glycoprotein in presence of P-glycoprotein inhibitor LY335979; assay type: functional; conditions: Canis lupus familiaris, MDCK-II; summary of the method: as §1
P388 [15] = assay: Upregulation of P-glycoprotein mRNA expression in mouse P388 cells; assay type: functional
P388 [16] = assay: Ratio of inhibition of growth in P-glycoprotein overexpressing mouse P388 cells to inhibition of growth in mouse P388; assay type: functional
KB 3-1 = assay: Ratio of inhibition of growth in P-glycoprotein overexpressing […] inhibition of growth in human KB-3-1 cells; assay type: functional

## CCCCN1C(=O)[C@@H]2Cc3c([nH]c4ccccc34)[C@@H](c3cccc(O)c3)N2C1=O
[1]
  Ratio: 2.4

## NCCSC(c1ccccc1)(c1ccccc1)c1ccccc1
MDCK-II
  RatioGI50: 0.8
LLC-PK1 [2]
  RatioGI50: 1.5
[3]
  fold change (FC): 500
[4]
  GI50: 0.57 µM
[5]
  Ki: 0.156 µM
LLC-PK1 [6]
  GI50: 3.29 µM
[7]
  GI50: 4.83 µM
[8]
  GI50: 0.85 µM
[9]
  GI50: 4.81 µM
LLC-PK1 [10]
  fold change (FC): 25000
LLC-PK1 [11]
  GI50: 3.88 µM
[12]
  IC50: 0.396 µM
[13]
  GI50: 0.74 µM
[14]
  GI50: 0.61 µM

## CCOC(=O)C1=C(C)NC(=S)N[C@H]1c1cccc(O)c1 [S-MENASTROL]
LLC-PK1 [2]
  Ratio: 1
P388 [15]
  fold change (FC): 20000
P388 [16]
  Ratio: 1
LLC-PK1 [10]
  fold change (FC): 25000

## CN1CC[C@H](N(C)C(=O)N2CC(c3cc(F)ccc3F)=C[C@@]2(CO)c2ccccc2)[C@H](F)C1
KB 3-1
  Ratio: 4.5
